Activity calls are given as the source filed them. The calls are words filed in the database; no cut-off is given here.

Assay [1] concerns the target T1, 5-hydroxytryptamine receptor 4 (Homo sapiens, UniProt Q13639). The assay can be described thus: Antagonist activity at 5-HT4 receptor in human HeLa cells assessed as inhibition of intracellular calcium mobilization at 10 uM incubated for 2 hrs by FLIPR assay. It is filed as cell-based. A digest of the protocol: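 HeLa cells stably expressing human 5-HT4, 20,000 per well, seeded the day before. Medium replaced with DMEM plus Calcium 6 dye, 2 h at 37 °C, then compounds and standard added. Intracellular calcium read by fluorescence (ex 480, em 540 nm) every second after a baseline. Duplicates.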
For orientation: A change in cytosolic calcium serves as a functional read-out for many receptors and channels.

Assay [2] addresses T2, 5-hydroxytryptamine receptor 7 (Homo sapiens, UniProt P34969). The assay can be described thus: Displacement of [3H]SB269970 from human 5-HT7 receptor expressed in HEK cell membrane incubated for 60 mins by microplate beta scintillation counting analysis. It is filed as cell membranes. For orientation: Displacement assays read how much labelled ligand stays bound in the presence of the test substance.

The target in assay [3] is T3, 5-hydroxytryptamine receptor 1A (Homo sapiens, UniProt P08908).
T3 sequence (P08908 whole entry): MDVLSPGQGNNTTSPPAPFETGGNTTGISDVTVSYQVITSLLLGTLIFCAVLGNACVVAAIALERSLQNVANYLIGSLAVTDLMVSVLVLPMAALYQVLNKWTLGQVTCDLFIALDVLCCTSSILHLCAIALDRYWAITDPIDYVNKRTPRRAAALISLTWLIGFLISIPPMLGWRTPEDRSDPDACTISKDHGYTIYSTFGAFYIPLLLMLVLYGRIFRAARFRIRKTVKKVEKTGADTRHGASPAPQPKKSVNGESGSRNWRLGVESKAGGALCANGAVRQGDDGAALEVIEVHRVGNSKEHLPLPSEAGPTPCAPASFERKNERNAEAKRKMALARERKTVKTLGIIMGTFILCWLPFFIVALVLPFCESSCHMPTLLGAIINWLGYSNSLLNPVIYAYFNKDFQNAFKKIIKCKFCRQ
Nature of the assay: Displacement of [3H]-8-OH-DPAT from human 5-HT1A receptor expressed in HEK cell membrane incubated for 120 mins by microplate beta scintillation counting analysis. The assay is classed as cell membranes. A digest of the protocol: (§1)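 Membranes from HEK cells expressing human 5-HT1A, 10 µg per well, with 1 nM [3H]-8-OH-DPAT, 120 min at 37 °C. Buffer 50 mM Tris-HCl, 5 mM MgSO4, pH 7.4. Nonspecific binding with 10 µM 5-HT. Filtered on PEI-treated GF/C and washed, then scintillation counted. Duplicates.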

Assay [4] concerns the target T4, 5-hydroxytryptamine receptor 6 (Homo sapiens, UniProt P50406). Nature of the assay: Displacement of [3H]-LSD from human 5-HT6 receptor expressed in HEK cell membrane incubated for 60 mins by microplate beta scintillation counting analysis. It is filed as cell membranes. A digest of the protocol:
(§2)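 Membranes from HEK cells expressing human 5-HT6, 5 µg per well, with 2 nM [3H]-LSD, 60 min at 37 °C. Buffer 50 mM Tris-HCl, 10 mM MgCl2, 0.5 mM EDTA, pH 7.4. Nonspecific binding with 100 µM 5-HT. Filtered on GF/C, scintillation counted.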

The target of assay [5] is T5, Acetylcholinesterase (Homo sapiens, UniProt P22303). The assay can be described thus: Inhibition of human AChE using acetylthiocholine iodide as substrate preincubated with enzyme for 20 mins followed by substrate addition and measured for 5 mins by Ellman's spectrophotometric method. For orientation: Ellman's reagent forms a yellow product with free thiols.
In assay [6] the target is T2, 5-hydroxytryptamine receptor 7. Nature of the assay: Displacement of [3H]SB269970 from human 5-HT7 receptor expressed in HEK cell membrane at 10 uM incubated for 60 mins by microplate beta scintillation counting analysis. It is filed as cell membranes. Summed up: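 Membranes from HEK cells expressing human 5-HT7, 2 µg per well, with 2 nM [3H]-SB269970, 60 min at 37 °C. Buffer Tris-HCl 50 mM, 4 mM CaCl2, 1 mM ascorbic acid, 0.1 mM pargyline, pH 7.4. Nonspecific binding with 25 µM clozapine. Filtered, scintillation counted. Duplicates. Displacement as % at 10 µM.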

Assay [7] addresses T6, 5-hydroxytryptamine receptor 1A (Homo sapiens) (UniProt P08908).
T6 sequence (whole entry): T3 sequence (P08908 whole entry)
The assay can be described thus: Displacement of [3H]-8-OH-DPAT from human 5-HT1A receptor expressed in HEK cell membrane at 10 uM incubated for 120 mins by microplate beta scintillation counting analysis. It is filed as cell membranes. Summed up:
as §1

Assay [8] has as its target T4, 5-hydroxytryptamine receptor 6. Nature of the assay: Displacement of [3H]-LSD from human 5-HT6 receptor expressed in HEK cell membrane at 10 uM incubated for 60 mins by microplate beta scintillation counting analysis. The assay is classed as cell membranes. Summed up: as §2
Assay [9] concerns the target T7, Cholinesterase (Homo sapiens, UniProt P06276). Nature of the assay: Inhibition of human BChE using butyrylthiocholine iodide as substrate at 10 uM preincubated with enzyme for 20 mins followed by substrate addition and measured for 5 mins by Ellman's spectrophotometric method. The following applies: time 25.0 min.
The target of assay [10] is T7, Cholinesterase. The assay can be described thus: Inhibition of human BChE using butyrylthiocholine iodide as substrate preincubated with enzyme for 20 mins followed by substrate addition and measured for 5 mins by Ellman's spectrophotometric method.
Assay [11] deals with T1, 5-hydroxytryptamine receptor 4. Nature of the assay: Antagonist activity at 5-HT4 receptor in human HeLa cells assessed as inhibition of intracellular calcium mobilization incubated for 2 hrs by FLIPR assay. It is filed as cell-based. Summed up: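 HeLa cells stably expressing human 5-HT4, seeded the day before at 20,000 cells/well. Medium replaced with DMEM plus Calcium 6 dye, then 2 h at 37 °C. Compounds and standard added afterwards. Fluorescence from intracellular calcium mobilization (ex 480 nm, em 540 nm) recorded every second after a baseline was set. Run in duplicate.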

Assay [12] addresses T5, Acetylcholinesterase. Nature of the assay: Competitive inhibition of human AChE using acetylthiocholine iodide as substrate preincubated with enzyme for 20 mins followed by varing concentrations of substrate addition and measured for 5 mins by Lineweaver-Burk plot analysis. A digest of the protocol:
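Human AChE, Ellman spectrophotometric method in 96-well format, run in triplicate. Kinetics: six acetylthiocholine concentrations (0.033 to 0.2 mM) crossed with four inhibitor concentrations (0–300 nM). Analysed by the Michaelis-Menten approach; kinetic parameters from nonlinear regression.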

T2 sequence (P34969 whole entry): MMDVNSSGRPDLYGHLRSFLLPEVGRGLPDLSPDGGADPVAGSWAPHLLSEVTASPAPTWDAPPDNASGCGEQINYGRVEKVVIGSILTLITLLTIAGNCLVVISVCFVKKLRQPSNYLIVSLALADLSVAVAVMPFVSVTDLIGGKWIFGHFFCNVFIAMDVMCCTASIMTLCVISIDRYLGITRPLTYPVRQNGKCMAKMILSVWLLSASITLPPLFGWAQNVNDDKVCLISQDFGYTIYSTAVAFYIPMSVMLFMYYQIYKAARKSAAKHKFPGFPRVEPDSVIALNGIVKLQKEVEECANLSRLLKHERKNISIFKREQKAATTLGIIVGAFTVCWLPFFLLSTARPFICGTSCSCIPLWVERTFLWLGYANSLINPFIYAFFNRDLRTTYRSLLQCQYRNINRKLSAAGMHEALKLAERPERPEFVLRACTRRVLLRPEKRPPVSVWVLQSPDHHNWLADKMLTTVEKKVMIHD
T7 sequence (P06276 whole entry): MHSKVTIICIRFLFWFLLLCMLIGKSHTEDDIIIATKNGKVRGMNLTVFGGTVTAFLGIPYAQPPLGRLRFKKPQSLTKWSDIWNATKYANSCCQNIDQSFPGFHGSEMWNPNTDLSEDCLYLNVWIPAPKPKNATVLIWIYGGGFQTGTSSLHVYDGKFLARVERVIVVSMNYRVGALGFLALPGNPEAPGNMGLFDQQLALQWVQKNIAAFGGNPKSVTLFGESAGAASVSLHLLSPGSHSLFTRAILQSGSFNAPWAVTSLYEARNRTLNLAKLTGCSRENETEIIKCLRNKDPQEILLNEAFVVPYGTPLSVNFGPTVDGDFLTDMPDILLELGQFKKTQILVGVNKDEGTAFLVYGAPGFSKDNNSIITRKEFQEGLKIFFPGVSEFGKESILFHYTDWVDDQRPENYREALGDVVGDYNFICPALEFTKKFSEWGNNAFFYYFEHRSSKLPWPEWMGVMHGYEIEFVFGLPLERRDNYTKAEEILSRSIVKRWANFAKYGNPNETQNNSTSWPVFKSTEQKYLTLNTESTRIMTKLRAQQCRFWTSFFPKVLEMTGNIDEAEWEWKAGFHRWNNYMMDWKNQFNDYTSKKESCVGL
T4 sequence (P50406 whole entry): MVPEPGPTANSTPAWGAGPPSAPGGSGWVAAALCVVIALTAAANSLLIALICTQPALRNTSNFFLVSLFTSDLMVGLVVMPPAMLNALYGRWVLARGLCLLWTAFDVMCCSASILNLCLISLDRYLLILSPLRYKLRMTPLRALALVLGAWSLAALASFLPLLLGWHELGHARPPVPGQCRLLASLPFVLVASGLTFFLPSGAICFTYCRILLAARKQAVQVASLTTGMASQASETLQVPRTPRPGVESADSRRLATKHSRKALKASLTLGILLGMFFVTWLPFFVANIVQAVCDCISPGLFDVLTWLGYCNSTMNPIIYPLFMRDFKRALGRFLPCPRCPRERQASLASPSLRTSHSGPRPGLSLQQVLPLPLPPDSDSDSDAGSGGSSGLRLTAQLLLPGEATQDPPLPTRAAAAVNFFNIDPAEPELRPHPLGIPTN
T5 sequence (P22303 whole entry): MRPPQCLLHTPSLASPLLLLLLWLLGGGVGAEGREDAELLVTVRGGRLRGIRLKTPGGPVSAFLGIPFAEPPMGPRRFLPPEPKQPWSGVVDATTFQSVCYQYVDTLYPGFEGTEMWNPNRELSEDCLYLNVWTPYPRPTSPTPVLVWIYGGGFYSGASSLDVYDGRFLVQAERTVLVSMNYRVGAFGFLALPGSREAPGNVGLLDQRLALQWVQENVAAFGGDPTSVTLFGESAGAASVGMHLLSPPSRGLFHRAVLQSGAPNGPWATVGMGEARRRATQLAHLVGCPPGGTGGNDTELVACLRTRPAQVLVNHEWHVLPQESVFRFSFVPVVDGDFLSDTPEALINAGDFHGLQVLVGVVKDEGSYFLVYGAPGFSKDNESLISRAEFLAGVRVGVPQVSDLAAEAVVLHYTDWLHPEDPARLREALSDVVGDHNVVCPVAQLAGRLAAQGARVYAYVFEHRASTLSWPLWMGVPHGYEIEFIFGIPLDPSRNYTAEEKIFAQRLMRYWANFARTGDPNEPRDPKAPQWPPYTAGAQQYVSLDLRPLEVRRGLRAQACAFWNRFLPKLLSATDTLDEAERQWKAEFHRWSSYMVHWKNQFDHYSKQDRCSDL
T1 sequence (Q13639 whole entry): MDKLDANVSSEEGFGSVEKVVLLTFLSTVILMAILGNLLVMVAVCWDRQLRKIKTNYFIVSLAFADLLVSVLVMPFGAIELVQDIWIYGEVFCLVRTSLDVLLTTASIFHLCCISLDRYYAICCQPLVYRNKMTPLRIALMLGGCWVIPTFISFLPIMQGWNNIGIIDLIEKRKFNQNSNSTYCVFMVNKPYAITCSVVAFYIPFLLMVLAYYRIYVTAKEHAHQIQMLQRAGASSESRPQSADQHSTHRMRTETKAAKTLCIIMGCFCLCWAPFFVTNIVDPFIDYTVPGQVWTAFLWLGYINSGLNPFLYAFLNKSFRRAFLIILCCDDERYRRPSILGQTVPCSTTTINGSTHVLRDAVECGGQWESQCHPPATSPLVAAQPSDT

Turning to `O=C1CC2Cc3ccsc3C2=NN1CCCCCCCN1CCN(Cc2cccc3c2ccn3S(=O)(=O)c2ccccc2)CC1` (centres undefined), the inhibition entry in assay [1] is “inactive”. The values for the Ki in assay [2], in [3] and in assay [4] were 3.76 µM, 6.62 µM and 0.08 µM, respectively. The compound also displayed an IC50 against Acetylcholinesterase [5] of 7.18 µM.
As to `O=C1CC2CCc3ccsc3C2=NN1CCCCCCN1CCN(Cc2cccc3c2ccn3S(=O)(=O)c2ccccc2)CC1` (centres undefined), the values for the inhibition in [1], in assay [6] and in assay [7] were 12%, 33% and 23%, respectively. In assay [4], this compound registered a Ki of 0.102 µM. Further, on Acetylcholinesterase [5], the IC50 came out at 9.8 µM.
For `O=C1CC2CCc3ccsc3C2=NN1CCCCN1CCCCC1` (centres undefined), the values for the inhibition (in assay [6]; in [8]; against Cholinesterase [9]) were 18%, 30% and 9%, respectively. The Ki in assay [3] turned out to be 4.3 µM. In addition, on Acetylcholinesterase [5], the IC50 was 2.09 µM.
`O=C1CC2CCc3ccsc3C2=NN1CCCCCN1CCN(Cc2cccc3c2ccn3S(=O)(=O)c2ccccc2)CC1` (centres undefined): the inhibition entry in [1] was “inactive”. In addition, the results for the Ki in assay [2] and in assay [4] were 1.69 µM and 0.063 µM, respectively. In addition, the inhibition in [7] amounted to 35%. The same compound registered an IC50 against Acetylcholinesterase [5] of 4.44 µM.
Turning to `O=C1CC2CCCc3ccsc3C2=NN1CCCCN1CCN(Cc2ccccc2)CC1` (centres undefined), the Ki in assay [2] was 0.976 µM; in assay [3], 0.414 µM; in assay [4], 1.43 µM. Also, the values for the IC50 at Cholinesterase [10] and at Acetylcholinesterase [5] were 4.13 µM and 1.23 µM, respectively.
On to `O=C1CC2CCc3ccsc3C2=NN1CCCCCCCN1CCN(Cc2cccc3c2ccn3S(=O)(=O)c2ccccc2)CC1` (centres undefined), for which the results for the inhibition in assay [1], in assay [6] (filed as antagonist) and in [7] were 16%, 43% and 33%, respectively. The compound also gave a Ki in assay [4] of 0.087 µM. The same compound yielded an IC50 at Acetylcholinesterase [5] of 4.56 µM.
On to `CN(C)CCCCN1N=C2c3sccc3CCC2CC1=O` (centres undefined), for which the inhibition in assay [6] turned out to be 24%; in assay [7], 37%; in assay [8], 36%. In addition, on Cholinesterase [9], the inhibition entry was “inactive”. The compound also gave an IC50 against Acetylcholinesterase [5] of 6.36 µM.
Regarding `O=C1CC2CCc3ccsc3C2=NN1CCCCN1CCN(Cc2cccc3c2ccn3S(=O)(=O)c2ccccc2)CC1` (centres undefined), the inhibition entry in assay [1] is “inactive”. Moreover, the inhibitory constant (Ki) in assay [2] was 2.01 µM; in assay [3], 2.84 µM; in assay [4] it was 0.236 µM. The compound also registered an IC50 at Acetylcholinesterase [5] of 7.61 µM.
Regarding `O=C1CC2CCc3sccc3C2=NN1CCCCN1CCN(Cc2ccccc2)CC1` (centres undefined), the IC50 on Cholinesterase [10] is 3.3 µM; at Acetylcholinesterase [5], 0.86 µM.
Regarding `O=C1CC2Cc3ccsc3C2=NN1CCCCCN1CCN(Cc2cccc3c2ccn3S(=O)(=O)c2ccccc2)CC1` (centres undefined), the inhibition entry in [1] was “inactive”. Besides, the Ki in [2] was found to be 1.8 µM; in assay [3], 3.58 µM; in [4], 0.0084 µM. Further, the IC50 on Acetylcholinesterase [5] stood at 6.89 µM.
With `O=C1CC2CCc3ccsc3C2=NN1CCCCN1CCCC1` (centres undefined), the inhibition in assay [6] came to 16%; in assay [8] it was 33%; against Cholinesterase [9], 14%. The same compound showed a Ki in assay [3] of 3.53 µM. Moreover, half-maximal inhibition on Acetylcholinesterase [5] (IC50) was put at 1.16 µM.
As for `O=C1CC2CCc3ccsc3C2=NN1CN1CCN(Cc2ccccc2)CC1` (centres undefined), the inhibition in assay [6] was determined as 23%; in assay [7], 24%; in assay [8] it was 28%. The IC50 was determined as 5.58 µM against Cholinesterase [10] and 13.6 µM on Acetylcholinesterase [5].
Consider `O=C1CC2CCc3ccsc3C2=NN1Cc1ccc(CN2CCN(Cc3ccccc3)CC2)cc1` (centres undefined), for which the figures for the Ki in assay [2], in assay [3] and in assay [4] were 2.11 µM, 0.786 µM and 1.26 µM, respectively. Moreover, the IC50 against Cholinesterase [10] stood at 9.7 µM; on Acetylcholinesterase [5], 3.65 µM.
In the case of `CCN(CC)CCCCN1N=C2c3sccc3CCC2CC1=O` (centres undefined), the values for the inhibition in assay [6] and in [8] were 10% and 27%, respectively. Moreover, the affinity in [3] corresponds to a Ki of 8.63 µM. Besides, the inhibition result on Cholinesterase [9] was “inactive”. This compound also gave an IC50 against Acetylcholinesterase [5] of 2.93 µM.
Take `Cn1cc(C(=O)OCC2CCN(CCNS(C)(=O)=O)CC2)c2ccccc21`: the Ki in assay [11] stood at 0.0014 µM.
`O=C1CC2Cc3ccsc3C2=NN1CCCCN1CCN(Cc2cccc3c2ccn3S(=O)(=O)c2ccccc2)CC1` (centres undefined): the inhibition in assay [1] is 26%. Further, the values for the inhibition constant (Ki) in assay [2], in assay [3] and in assay [4] were 2.02 µM, 4.61 µM and 0.193 µM, respectively. In addition, half-maximal inhibition against Acetylcholinesterase [5] (IC50) required 3.55 µM.
On to `O=C1CC2Cc3ccsc3C2=NN1CCCCCCN1CCN(Cc2cccc3c2ccn3S(=O)(=O)c2ccccc2)CC1` (centres undefined), for which the inhibition entry in assay [1] was “inactive”. In addition, in [6], the inhibition was 39%. Moreover, the Ki in assay [3] is 5.16 µM; in assay [4], 0.068 µM. The compound further registered an IC50 on Acetylcholinesterase [5] of 9.18 µM.
As for `O=C1CC2CCc3ccsc3C2=NN1CCN1CCN(Cc2ccccc2)CC1` (centres undefined), the inhibition in assay [6] came out at 26%. For the same compound, the Ki amounted to 0.123 µM at Acetylcholinesterase [12], 1.08 µM in assay [3] and 1.67 µM in assay [4]. For the same compound, the 50% inhibitory concentration (IC50) against Cholinesterase [10] is 5.11 µM; at Acetylcholinesterase [5] it was 0.17 µM.
As to `O=C1CC2CCc3ccsc3C2=NN1CCCCN1CCN(Cc2ccccc2)CC1` (centres undefined), the Ki in assay [2] worked out at 0.995 µM; in assay [3], 0.496 µM; in [4], 3.3 µM. This compound had an inhibition against Cholinesterase [9] of 45%. This compound yielded an IC50 at Acetylcholinesterase [5] of 0.756 µM.
With `O=C1CC2Cc3ccsc3C2=NN1CCCCN1CCN(Cc2ccccc2)CC1` (centres undefined), the results for the Ki in assay [2], in assay [3] and in [4] were 1 µM, 0.614 µM and 3.97 µM, respectively. The compound further showed an inhibition at Cholinesterase [9] of 11%. In addition, the IC50 on Acetylcholinesterase [5] was 0.538 µM.

As a reminder, the inhibition is how much of the control response was suppressed. Broadly, the Ki is a measure of affinity in units of concentration, obtained from inhibition or displacement. The IC50 is the midpoint of a concentration-inhibition curve.
